# CDK5 p35 inh – inhibitors of human CDK5/p35 kinase | Q00535+Q15078 | Recombinant CDK5/p35, ADP-Glo luminescence, 60 min | inhibition, % at 10 µM | 330,000 tested, 0.01% active;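 active = highest replicate inhibition of at least 50% and at least 75% of replicates reaching 50%; inconclusive = only one of the two criteria met; inactive = both criteria failed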;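 note: plate controls were DMSO neutral control for no effect and GW8510 at 10 µM for full effect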
# Cneo AK release – Cryptococcus neoformans lysis via adenylate kinase release. 360,000 tested, 0.2% active. C. neoformans lysis, adenylate kinase release luminescence, 4 h; normalised: neutral wells 0, clomiphene wells 100. lysis activity, % at 15 µM;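 active = mean lysis activity across replicates of at least 80%, whatever share of replicates individually reach that level; inactive = mean lysis activity below 80%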
#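 Material – Cryptococcus neoformans yeast cells · Quantity – 5 × 10^6 yeast cells/mL · Buffer or medium – YPD medium · Compound – single dose · Timing – 4 h static compound exposure, 37 °C, read 1 h post-reagent · Signal – adenylate kinase release luminescence · Read-out basis – lysis from increased AK signal · Benchmarks – Clomiphene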
# HIV Env fusion – HIV envelope-mediated fusion inhibition; HeLa-JRFL Env/CEM21 cell fusion, luciferase; inhibition, % at 12.3 µM; 360,000 tested, 1.1% active;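 active = mean replicate inhibition score of at least 50 and every replicate individually at or above 50; inconclusive = only one of the two criteria met; inactive = mean below 50 and not all replicates reaching 50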;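 note: 0% = plate neutral controls and 100% = maraviroc near 300 nM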
# INS-1E GSIS act – GLuc luminescence reporter in INS-1E cells, primary screen for activators of glucose-dependent secretion of insulin; 370,000 tested, 0.61% active; AID 743287; INS-1E GLuc reporter insulin secretion, 2-3 h; activation, % at 16.6 µM;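 active = lowest replicate activation of at least 40%, so every replicate reaches that level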;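 note: 0% = median of neutral control wells and 100% = median of IBMX positive control wells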
# dFosB activator – enhances mouse delta FosB homodimer DNA binding; P13346; purified delta FosB, TAMRA-CDK5 oligo fluorescence polarization; percent of positive-control signal above neutral wells; activation, % at 25 µM; 340,000 tested, 0.99% active;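 active = mean activation above about 17%, with every replicate also reaching it, limit read from the data, passing the limit was not always enough; inconclusive = only one of the two conditions met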
# Target sequence (P13346 whole entry, looked up): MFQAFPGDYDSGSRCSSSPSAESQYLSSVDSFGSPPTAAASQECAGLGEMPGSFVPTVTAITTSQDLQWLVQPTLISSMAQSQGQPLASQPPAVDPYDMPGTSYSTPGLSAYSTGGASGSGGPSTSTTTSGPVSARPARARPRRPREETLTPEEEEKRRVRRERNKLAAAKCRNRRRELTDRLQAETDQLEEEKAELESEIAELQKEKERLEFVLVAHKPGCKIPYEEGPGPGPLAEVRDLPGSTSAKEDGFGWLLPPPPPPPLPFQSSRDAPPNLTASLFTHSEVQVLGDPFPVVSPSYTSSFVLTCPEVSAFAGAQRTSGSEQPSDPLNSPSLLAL
# PAX8 inh HTS – inhibitors of PAX8 transcriptional activity in RMG-I cells. RMG-I TPO-luciferase reporter, SteadyGlo, 24 h. inhibition, % at 12.6 µM. 360,000 tested, 1.2% active. AID 652154;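 active = mean replicate inhibition at least 60% with every replicate also reaching 60%; inconclusive = only one of the two criteria is met; inactive = mean below 60% and not all replicates reaching 60%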;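 note: luciferase light reporting Pax8 driven TPO promoter activity; plate controls were median of neutral control wells for no effect and mitoxantrone controls for full effect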
# Starred values were filed as active, the others as inactive; ? = inconclusive; · = no result given; ! = not confirmed by another sample; [ ] = another dose, or the depositor's remark. Shown are actives, neighbours in structure and some others; about 2.9% of the full set was active somewhere.
SMILES,CDK5 p35 inh,Cneo AK release,HIV Env fusion,INS-1E GSIS act,dFosB activator,PAX8 inh HTS
Cc1ccc(SCc2nc3ccccc3n2CC(=O)Nc2ccccc2)cc1,1,-4,20,·,0,·
CCOc1cc(C2C3=C(CC(C)(C)CC3=O)Nc3n[nH]c(C)c32)ccc1O (stereo not given),-3,·,13,43*,2,19
O=C(CCN1CCOCC1)c1ccc(N2CCCCC2)cc1,2,-2,5,51*,3,-6
CC(C)CC#Cc1ccc2c(c1)O[C@H](CN(C)Cc1ccc(C(=O)O)cc1)[C@@H](C)CN([C@H](C)CO)S2(=O)=O,·,-9,15[16.7 µM],·,·,80*
COc1cccc(C#Cc2ccc3c(c2)[C@@H]2[C@@H](CCN2C(C)=O)[C@@H](CO)N3)c1,·,-9,·,6,·,-8
CCCN1[C@@H]2c3cccc(=O)n3C[C@H]1[C@H](CO)[C@H]2C(=O)N[C@H](C)c1ccccc1,·,·,·,7,·,·
Oc1cccc(Nc2c3ccccc3nc3ccccc23)c1,1,-3,-27,-25,65*,-25
CO[C@@H]1CN(C)C(=O)c2ccc(NS(=O)(=O)c3cccc(F)c3)cc2OC[C@H](C)N(Cc2cc(F)ccc2F)C[C@H]1C,·,-3,·,-36,·,-3
Cc1cc(C)c2nc(SCC(=O)N3CC(=O)Nc4ccccc43)c(C#N)cc2c1,0,-1,-225,·,-12,97*
Cc1ccc(-c2nnnn2-c2ccc(C)cc2)cc1,1,·,14,34,2,-15
CCN=C1S/C(=C\c2ccc(O)c(OCC)c2)C(=O)N1CC,-1,·,-27,57*,-10,-31
COc1ccc(S(=O)(=O)N(C)C[C@@H]2OCCCC[C@H](C)Oc3ccc(NC(=O)NC4CCCCC4)cc3C(=O)N([C@@H](C)CO)C[C@@H]2C)cc1,·,-1,27[16.7 µM],-33,·,66*
Cc1[nH]c2ccccc2c1C(=O)C(=O)N1CCCc2ccccc21,-1,·,1,·,-15,-6
C[C@@H]1CN([C@H](C)CO)C(=O)c2cc(NC(=O)Nc3ccc4c(c3)OCO4)ccc2O[C@@H](C)CCCCO[C@@H]1CN(C)C(=O)CCC(F)(F)F,·,0,-4[16.7 µM],-16,·,-30
Cc1ccc(S(=O)(=O)N[C@H]2C=C[C@@H](CC(=O)NCc3ccncn3)O[C@@H]2CO)cc1,·,2,-1[16.7 µM],22,·,-8
C[C@@H]1CCCCO[C@@H](CN(C)Cc2ccc(Cl)c(Cl)c2)[C@H](C)CN([C@H](C)CO)C(=O)c2cc(NS(=O)(=O)c3ccc(Cl)cc3)ccc2O1,·,7,-10[16.7 µM],-17,·,102*
CO[C@H]1CN(C)C(=O)c2cc(NS(=O)(=O)c3ccc(Cl)cc3)ccc2OC[C@@H](C)NC[C@H]1C,·,-2,-9[16.7 µM],6,·,11
CC(C)OCCCNC(=O)c1c(N)n(/N=C/c2ccccn2)c2nc3ccccc3nc12,0,-1,-40,76*,10,·
Cn1c2ccccc2c(=O)c2cc(C#Cc3ccc(N)cc3)ccc21,2,-1,-56,16,1,-37
COc1ccc(NC(=O)N(C)C[C@@H]2OCCCC[C@@H](C)Oc3ccc(NS(C)(=O)=O)cc3C(=O)N([C@H](C)CO)C[C@@H]2C)cc1,·,0,23[16.7 µM],14,·,-12
COCCNC(=O)Cn1c(=O)n(Cc2ccc(C(=O)NCc3ccco3)cc2)c(=O)c2ccccc21,1,0,-68,10,-10,-9
C[C@H](CO)N1C[C@H](C)[C@H](CN(C)S(=O)(=O)c2cccs2)Oc2ncc(C#CC(C)(C)O)cc2C1=O,·,-3,·,-11,·,·
COc1ccc(-c2ccc(=O)n(CC(=O)Nc3nnc(C(C)C)s3)n2)cc1OC,1,0,-68,·,4,26
CN1C(=O)c2cc(NS(=O)(=O)c3cccc(F)c3)ccc2OC[C@H]2O[C@H](CC(=O)O)CC[C@H]21,·,97*,·,10,·,-26
CC[C@@]1(O)C(=O)OCc2c1cc1n(c2=O)Cc2cc3c(CN(C)C)c(O)ccc3nc2-1,1,-1,·,·,-3,102*
SMILES,CDK5 p35 inh,Cneo AK release,HIV Env fusion,INS-1E GSIS act,dFosB activator,PAX8 inh HTS
CN1C(=O)c2cc(NS(=O)(=O)c3ccc(F)cc3)ccc2OC[C@H]2O[C@H](CC(=O)NCC(F)(F)F)CC[C@@H]21,·,3,·,12,·,-9
CCCS(=O)(=O)N1CCN(CCN2C(=O)c3cccc4cccc(c34)C2=O)CC1,1,·,16,-1,3,4
C[C@@H]1CN([C@@H](C)CO)C(=O)c2cc(NS(=O)(=O)c3cccs3)ccc2O[C@@H]1CN(C)Cc1ccc(C(F)(F)F)cc1,·,1,7[16.7 µM],-8,·,22
CC(C)C(=O)NC(c1ccco1)c1ccc2cccnc2c1O (stereo not given),0,2,·,9,-11,·
COC(=O)c1c(C)oc(C)c1S(=O)(=O)NC(c1ccccc1)c1ccccc1,0,7,68*,-40,-12,-1
C[C@H]1CN([C@@H](C)CO)S(=O)(=O)c2ccc(-c3cccnc3)cc2O[C@H]1CN(C)CC1CC1,·,-3,7[16.7 µM],10,·,·
O=C(Cc1csc(NC(=O)c2ccccc2)n1)NO,0,-1,1,57*,-2,-13
O=C(NC(=S)NCC1CCCO1)c1ccc(Cl)cc1Cl (stereo not given),-1,·,0,56*,-1,-36
FC(F)(F)c1nc(N2CCCC2)ncc1-c1nnnn1-c1ccc(Cl)cc1,-1,·,58*,·,-15,·
O=C(Nc1ccccc1)N1CCCCN2[C@H](C1)[C@H](c1ccc(C#CC3CC3)cc1)[C@@H]2CO,·,108*,·,-4,·,-7
C[C@H]1CN([C@@H](C)CO)S(=O)(=O)c2ccc(Br)cc2O[C@@H]1CN(C)S(=O)(=O)c1ccccc1F,·,94*!,21[16.7 µM],19,·,-14
C[C@@H](O)C#Cc1ccc([C@H]2[C@@H](CO)N3CCCCN(CC4CCOCC4)C[C@H]23)cc1,·,0,·,23,·,3
O=C(NC(=S)Nc1ccc2oc(=O)ccc2c1)c1cccc(F)c1,0,-3,-10,-20,1,-43
